From ChEMBL document CHEMBL5058577, “EUbOPEN Chemogenomics Library 2 (Multiplex)” (2022)

Tested on: Fibroblast
Experiment: Multiplex assay against human fibroblast
Format: toxicity, cell-based
Outline: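 Per cents of healthy-nucleus cells form the tubulin, mitochondrial-mass and membrane-permeability phenotype values. Live cells were stained at seeding with Hoechst33342, BioTracker Green Microtubule Cytoskeleton Dye, MitoTracker Red and Annexin V Alexa Fluor 680. After compound addition they were imaged on a CQ1 microscope at 37°C and 5% CO2, and CellPathfinder machine-learning gating split them into Hoechst high-intensity objects or normal cells, normal cells into healthy, pyknosed or fragmented nuclei, and pyknosed cells into mitotic or apoptotic.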

[1] = 12 h, 1 µM, compound concentration 1 uM, replicate 1
[2] = 12 h, 1 µM, compound concentration 1 uM, replicate 2
[3] = 12 h, 10 µM, compound concentration 10 uM, replicate 1
[4] = 12 h, 10 µM, compound concentration 10 uM, replicate 2
[5] = 24 h, 1 µM, compound concentration 1 uM, replicate 1
[6] = 24 h, 1 µM, compound concentration 1 uM, replicate 2
[7] = 24 h, 10 µM, compound concentration 10 uM, replicate 1
[8] = 24 h, 10 µM, compound concentration 10 uM, replicate 2
[9] = 48 h, 1 µM, compound concentration 1 uM, replicate 1
[10] = 48 h, 1 µM, compound concentration 1 uM, replicate 2
[11] = 48 h, 10 µM, compound concentration 10 uM, replicate 1
[12] = 48 h, 10 µM, compound concentration 10 uM, replicate 2

Structure (SMILES): N#Cc1c(Oc2cccc(OS(=O)(=O)CCCC(F)(F)F)c2)cccc1C(F)(F)F
- Population Apoptotic (%) [1]: 51%
- Population Fragmented Nuclei (%) [1]: 13%
- Population Healthy Nuclei (%) [1]: 63%
- Population Hoechst High Intensity Objects (%) [1]: 2%
- Population Membrane Permeable-Phenotype (%) [1]: 1%
- Population Mitochondria Different-Phenotype (%) [1]: 7%
- Population Mitotic Cells (%) [1]: 48%
- Population Normal (%) [1]: 97%
- Population Pyknosed Nuclei (%) [1]: 23%
- Population Tubulin-Different-Phenotype (%) [1]: 38%
- Total Cell Count [1]: 146
- Population Apoptotic (%) [2]: 38%
- Population Fragmented Nuclei (%) [2]: 27%
- Population Healthy Nuclei (%) [2]: 48%
- Population Hoechst High Intensity Objects (%) [2]: 7%
- Population Membrane Permeable-Phenotype (%) [2]: 9%
- Population Mitotic Cells (%) [2]: 61%
- Population Normal (%) [2]: 92%
- Population Pyknosed Nuclei (%) [2]: 24%
- Population Tubulin-Different-Phenotype (%) [2]: 59%
- Total Cell Count [2]: 148
- Population Apoptotic (%) [3]: 31%
- Population Fragmented Nuclei (%) [3]: 14%
- Population Healthy Nuclei (%) [3]: 59%
- Population Hoechst High Intensity Objects (%) [3]: 6%
- Population Membrane Permeable-Phenotype (%) [3]: 1%
- Population Mitochondria Different-Phenotype (%) [3]: 7%
- Population Mitotic Cells (%) [3]: 68%
- Population Normal (%) [3]: 93%
- Population Pyknosed Nuclei (%) [3]: 26%
- Population Tubulin-Different-Phenotype (%) [3]: 36%
- Total Cell Count [3]: 180
- Population Apoptotic (%) [4]: 66%
- Population Fragmented Nuclei (%) [4]: 42%
- Population Healthy Nuclei (%) [4]: 22%
- Population Hoechst High Intensity Objects (%) [4]: 7%
- Population Membrane Permeable-Phenotype (%) [4]: 13%
- Population Mitochondria Different-Phenotype (%) [4]: 3%
- Population Mitotic Cells (%) [4]: 33%
- Population Normal (%) [4]: 92%
- Population Pyknosed Nuclei (%) [4]: 35%
- Population Tubulin-Different-Phenotype (%) [4]: 75%
- Total Cell Count [4]: 138
- Population Apoptotic (%) [5]: 50%
- Population Fragmented Nuclei (%) [5]: 20%
- Population Healthy Nuclei (%) [5]: 62%
- Population Hoechst High Intensity Objects (%) [5]: 6%
- Population Membrane Permeable-Phenotype (%) [5]: 1%
- Population Mitochondria Different-Phenotype (%) [5]: 4%
- Population Mitotic Cells (%) [5]: 50%
- Population Normal (%) [5]: 93%
- Population Pyknosed Nuclei (%) [5]: 17%
- Population Tubulin-Different-Phenotype (%) [5]: 45%
- Total Cell Count [5]: 148
- Population Apoptotic (%) [6]: 54%
- Population Fragmented Nuclei (%) [6]: 33%
- Population Healthy Nuclei (%) [6]: 50%
- Population Hoechst High Intensity Objects (%) [6]: 3%
- Population Membrane Permeable-Phenotype (%) [6]: 5%
- Population Mitochondria Different-Phenotype (%) [6]: 5%
- Population Mitotic Cells (%) [6]: 45%
- Population Normal (%) [6]: 96%
- Population Pyknosed Nuclei (%) [6]: 16%
- Population Tubulin-Different-Phenotype (%) [6]: 57%
- Total Cell Count [6]: 147
- Population Apoptotic (%) [7]: 44%
- Population Fragmented Nuclei (%) [7]: 13%
- Population Healthy Nuclei (%) [7]: 59%
- Population Hoechst High Intensity Objects (%) [7]: 5%
- Population Membrane Permeable-Phenotype (%) [7]: 4%
- Population Mitochondria Different-Phenotype (%) [7]: 12%
- Population Mitotic Cells (%) [7]: 55%
- Population Normal (%) [7]: 94%
- Population Pyknosed Nuclei (%) [7]: 27%
- Population Tubulin-Different-Phenotype (%) [7]: 43%
- Total Cell Count [7]: 174
- Population Apoptotic (%) [8]: 61%
- Population Fragmented Nuclei (%) [8]: 40%
- Population Healthy Nuclei (%) [8]: 23%
- Population Hoechst High Intensity Objects (%) [8]: 8%
- Population Membrane Permeable-Phenotype (%) [8]: 18%
- Population Mitochondria Different-Phenotype (%) [8]: 22%
- Population Mitotic Cells (%) [8]: 38%
- Population Normal (%) [8]: 91%
- Population Pyknosed Nuclei (%) [8]: 36%
- Population Tubulin-Different-Phenotype (%) [8]: 77%
- Total Cell Count [8]: 127
- Population Apoptotic (%) [9]: 60%
- Population Fragmented Nuclei (%) [9]: 18%
- Population Healthy Nuclei (%) [9]: 66%
- Population Hoechst High Intensity Objects (%) [9]: 7%
- Population Membrane Permeable-Phenotype (%) [9]: 1%
- Population Mitochondria Different-Phenotype (%) [9]: 5%
- Population Mitotic Cells (%) [9]: 40%
- Population Normal (%) [9]: 92%
- Population Pyknosed Nuclei (%) [9]: 14%
- Population Tubulin-Different-Phenotype (%) [9]: 42%
- Total Cell Count [9]: 145
- Population Apoptotic (%) [10]: 38%
- Population Fragmented Nuclei (%) [10]: 26%
- Population Healthy Nuclei (%) [10]: 59%
- Population Hoechst High Intensity Objects (%) [10]: 5%
- Population Membrane Permeable-Phenotype (%) [10]: 13%
- Population Mitochondria Different-Phenotype (%) [10]: 2%
- Population Mitotic Cells (%) [10]: 61%
- Population Normal (%) [10]: 94%
- Population Tubulin-Different-Phenotype (%) [10]: 56%
- Total Cell Count [10]: 133
- Population Apoptotic (%) [11]: 52%
- Population Fragmented Nuclei (%) [11]: 20%
- Population Healthy Nuclei (%) [11]: 54%
- Population Hoechst High Intensity Objects (%) [11]: 9%
- Population Membrane Permeable-Phenotype (%) [11]: 2%
- Population Mitochondria Different-Phenotype (%) [11]: 12%
- Population Mitotic Cells (%) [11]: 47%
- Population Normal (%) [11]: 90%
- Population Pyknosed Nuclei (%) [11]: 24%
- Population Tubulin-Different-Phenotype (%) [11]: 47%
- Total Cell Count [11]: 172
- Population Apoptotic (%) [12]: 59%
- Population Fragmented Nuclei (%) [12]: 43%
- Population Healthy Nuclei (%) [12]: 31%
- Population Hoechst High Intensity Objects (%) [12]: 2%
- Population Membrane Permeable-Phenotype (%) [12]: 23%
- Population Mitochondria Different-Phenotype (%) [12]: 15%
- Population Mitotic Cells (%) [12]: 40%
- Population Normal (%) [12]: 97%
- Population Pyknosed Nuclei (%) [12]: 25%
- Population Tubulin-Different-Phenotype (%) [12]: 89%
- Total Cell Count [12]: 150
